Laboratory results: article PMC3944097 (ACS chemical biology, 2013)

Assays:
different MMPs = test: Specificity and selectivity of probes to MMP enzymes; assay type: biochemical; settings: fluorescence activation by MMP enzymes (Figure 2a)
[1] = assay type: in vivo, mice; settings: for half-life: mouse, iv
Summary of the method: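 Female athymic nude mice bore SCC-7 tumours, grown from 1 × 10^6 cells injected subcutaneously into the right front flank and used at ~300 mm3. Probe was given intravenously via the tail vein. Blood was sampled at 1, 5, 15, 30, 45 and 60 min. Intact probe and the Met1/Met2 fragments were measured by HPLC–QTRAP LC–MS using a single MRM transition, with triplicate injections.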

[2] = LC/MS identification of parent probe, Met1 and Met2 in tumor, plasma and liver; assay type: in vivo, mice; settings: 60 min after probe injection; for species detected in liver: liver homogenate; for species detected in liver / parent probe in plasma: LC/MS; for species detected in SCC-7 tumor: tumor homogenate, high sensitivity LC/MS
Summary of the method: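 Female athymic nude mice bore subcutaneous SCC-7 tumours (~300 mm3) and received probe intravenously via the tail vein. At 60 min, plasma, tumour and liver were collected. Tissues were weighed, stored in liquid nitrogen and homogenised in H2O/acetonitrile 50/50 containing 10% HCOOH. After pellet removal, extracts were lyophilised and redissolved in the same solvent. High-sensitivity LC–MS then screened for parent probe, Met1 and Met2.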

MMP-13 = MMP-13 (Homo sapiens, UniProt P45452); test: LC/MS analysis of probe fragmentation on incubation with MMP-13; assay type: biochemical; settings: for metabolites found after incubation with MMP-13: 2 h incubation with MMP-13, LC/MS
Summary of the method: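 Test compound (1 μM) incubated with MMP-13 catalytic domain (40 nM) at 37 °C in 50 mM Tris, 10 mM CaCl2, 150 mM NaCl, 0.05% Brij35, pH 7.8. Aliquots were taken every 10 min to 60 min, then every 20 min to 120 min. Each was quenched with an equal volume of acetonitrile containing 10% HCOOH. Fragments were identified by UPLC–Q-Tof LC–MS.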

[3] = test system: catalytic domain of MMP-13; test: reaction buffer; settings: 37 °C, up to 120 min

cleaved bond [3] | Compound | enzyme specificity and selectivity over different MMPs (different MMPs) | Met1/Met2 ratio in blood ([1]; mice, i.v., blood samples at 1, 5, 15, 30, 45 and 60 min p.i., LC/MS) | half-life ([1]; blood) [min] | species detected in liver [2] | parent probe in plasma [2] | species detected in SCC-7 tumor [2] | metabolites found after incubation with MMP-13 (MMP-13) | intact probe in blood samples at 45 min after injection ([1]; mice, i.v., blood, LC/MS) | further cleavage of metabolite by MMP-13 (MMP-13; incubation with MMP-13, LC/MS, late time points)
 | CCN(CC)c1ccc2nc3ccc(N=Nc4ccc(N(C)CCCC(=O)NCCCC[C@@H](NC(=O)CNC(=O)[C@H](CCCNC(=N)N)NC(=O)[C@@H](NC(=O)CNC(=O)[C@H](CC(C)C)NC(=O)[C@@H]5CCCN5C(=O)CNC(=O)CCCCC[N+]5=C(C=CC=CC=C6N(CC)c7ccc8c(S(=O)(=O)[O-])cc(S(=O)(=O)O)cc8c7C6(C)C)C(C)(C)c6c5ccc5c(S(=O)(=O)[O-])cc(S(=O)(=O)O)cc65)C(C)C)C(=O)NCC(=O)NCC(=O)NCCOCCOCCOCCOCCOCCOCCOCCOCCOCCOCCOCCO)cc4)cc3[n+](-c3ccccc3)c2c1 [D-MMP-P12] | very similar enzyme specificity and selectivity with L-MMP-P12 | much higher than that of L-MMP-P12 at all the time points examined | 29.8 ± 0.45 | only Met2 fragment could be detected | still detectable after 1 h | parent D-MMP-P12 probe, Met1 and Met2 were all detectable | only the MMP specific metabolite Met1 but not Met2 was found |  | 
 | CCN(CC)c1ccc2nc3ccc(N=Nc4ccc(N(C)CCCC(=O)NCCCC[C@H](NC(=O)CNC(=O)[C@H](CCCNC(=N)N)NC(=O)[C@@H](NC(=O)CNC(=O)[C@H](CC(C)C)NC(=O)[C@@H]5CCCN5C(=O)CNC(=O)CCCCC[N+]5=C(C=CC=CC=C6N(CC)c7ccc8c(S(=O)(=O)[O-])cc(S(=O)(=O)O)cc8c7C6(C)C)C(C)(C)c6c5ccc5c(S(=O)(=O)[O-])cc(S(=O)(=O)O)cc65)C(C)C)C(=O)NCC(=O)NCC(=O)NCCOCCOCCOCCOCCOCCOCCOCCOCCOCCOCCOCCO)cc4)cc3[n+](-c3ccccc3)c2c1 [L-MMP-P12] |  |  | 7.81 ± 0.25 | only Met2 fragment could be detected | very little L-MMP-P12 was found | only Met2 was detected while no parent probe or Met1 was found | two major fragments | almost no intact L-MMP-P12 can be detected | 
 | Cy5.5-GPLGVR [Met2] |  |  |  |  |  |  |  |  | can be further cut by MMP-13 to form Met1
Gly4-Val5, major | GPLGVRGKGG |  |  |  |  |  |  |  |  | 
